Data reported in ChEMBL document CHEMBL1833840, “RGD mimetics containing phthalimidine fragment as novel ligands of fibrinogen receptor” (Bioorg Med Chem Lett, 2011).

Assays:
Platelet = assay: Inhibition of ADP-induced platelet aggregation in human platelet rich plasma by Borns method; format: functional
How it was run: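 Human platelet-rich plasma stimulated with ADP, with aggregation followed by Born's method.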

[1] = target: Integrin alpha-IIb/beta-3 (Homo sapiens) (UniProt P08514); assay: Displacement of FITC-labeled fibrinogen from alphaIIbbeta3 in human platelets
Chain of Integrin alpha-IIb/beta-3 (Homo sapiens) (P08514 whole entry, looked up): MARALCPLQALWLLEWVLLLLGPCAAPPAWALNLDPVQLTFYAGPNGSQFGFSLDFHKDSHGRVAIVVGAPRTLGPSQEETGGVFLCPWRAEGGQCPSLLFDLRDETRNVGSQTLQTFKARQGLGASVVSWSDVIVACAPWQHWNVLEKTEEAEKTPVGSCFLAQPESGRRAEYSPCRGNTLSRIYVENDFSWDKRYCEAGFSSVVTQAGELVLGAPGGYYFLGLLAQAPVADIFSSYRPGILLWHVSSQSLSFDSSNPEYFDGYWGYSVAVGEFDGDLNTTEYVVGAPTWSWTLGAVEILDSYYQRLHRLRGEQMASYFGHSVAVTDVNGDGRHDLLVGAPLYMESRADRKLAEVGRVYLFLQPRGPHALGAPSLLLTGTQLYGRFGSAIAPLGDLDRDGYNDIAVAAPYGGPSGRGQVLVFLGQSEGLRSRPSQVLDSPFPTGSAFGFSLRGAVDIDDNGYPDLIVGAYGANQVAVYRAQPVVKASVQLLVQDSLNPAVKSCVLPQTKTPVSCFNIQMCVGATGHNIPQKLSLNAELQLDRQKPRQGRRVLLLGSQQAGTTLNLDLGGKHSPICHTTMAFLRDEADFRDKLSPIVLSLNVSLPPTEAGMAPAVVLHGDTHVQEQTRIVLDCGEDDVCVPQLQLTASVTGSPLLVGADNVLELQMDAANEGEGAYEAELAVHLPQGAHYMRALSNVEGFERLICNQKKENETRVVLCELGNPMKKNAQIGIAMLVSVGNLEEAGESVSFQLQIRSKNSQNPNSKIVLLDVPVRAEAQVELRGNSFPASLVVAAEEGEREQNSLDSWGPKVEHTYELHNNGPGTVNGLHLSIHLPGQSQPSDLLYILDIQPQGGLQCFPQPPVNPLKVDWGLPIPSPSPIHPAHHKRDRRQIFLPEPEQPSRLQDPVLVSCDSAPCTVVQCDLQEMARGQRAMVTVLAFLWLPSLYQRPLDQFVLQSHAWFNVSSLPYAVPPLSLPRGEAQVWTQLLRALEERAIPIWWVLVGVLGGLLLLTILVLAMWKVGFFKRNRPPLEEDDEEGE

| IC50 (Platelet) [µM] | IC50 [1] [µM] | Structure (SMILES) |
| --- | --- | --- |
| 24 | 0.27 | O=C(O)CN1Cc2ccc(NC(=O)c3ccc(C4CCNCC4)cc3)cc2C1=O |
| 120 | 1.2 | O=C(O)CN1Cc2ccc(NC(=O)c3ccc4c(c3)CNCC4)cc2C1=O |
| 5.9 | 0.0055 | O=C(O)CCN1Cc2ccc(NC(=O)CCCC3CCNCC3)cc2C1=O |
| 9.6 | 0.0068 | O=C(O)CCN1Cc2ccc(NC(=O)c3ccc(C4CCNCC4)cc3)cc2C1=O |
| 0.54 |  | O=C(O)CCN1Cc2ccc(NC(=O)c3ccc(N4CCNCC4)cc3)cc2C1=O |
| 1.1 | 0.0065 | O=C(O)CCN1Cc2ccc(NC(=O)c3ccc4c(c3)CNCC4)cc2C1=O |
| 51 |  | O=C(O)CCCN1Cc2ccc(NC(=O)CCCC3CCNCC3)cc2C1=O |
| 410 |  | O=C(O)CCCN1Cc2ccc(NC(=O)c3ccc(C4CCNCC4)cc3)cc2C1=O |
| 330 |  | O=C(O)CCCN1Cc2ccc(NC(=O)c3ccc4c(c3)CNCC4)cc2C1=O |
| 1.1 | 0.022 | O=C(O)CCNC(=O)CCNC(=O)c1ccc2c(c1)CNCC2 |
| 4.5 |  | Cc1ccc(S(=O)(=O)N[C@@H](CNC(=O)Cc2cn(CCCC3CCNCC3)c3ccccc23)C(=O)O)cc1 |
| 0.09 |  | N=C(N)c1ccc(C(=O)Nc2ccc3c(c2)CCN(CC(=O)O)C3)cc1 |
| 66 |  | O=C(O)CN1Cc2ccc(NC(=O)CCCC3CCNCC3)cc2C1=O |
| 0.025 |  | O=C(O)CCNC(=O)c1ccc2c(c1)C(=O)N(CCC1CCNCC1)C2 |
| 5.4 | 0.35 | CC(CC(=O)O)N1Cc2ccc(NC(=O)CCCC3CCNCC3)cc2C1=O (racemic) |
| 6.2 |  | CC(CC(=O)O)N1Cc2ccc(NC(=O)c3ccc(C4CCNCC4)cc3)cc2C1=O (racemic) |
| 3.74 | 0.037 | CC(CC(=O)O)N1Cc2ccc(NC(=O)c3ccc(N4CCNCC4)cc3)cc2C1=O (racemic) |
| 0.086 | 0.0065 | CC(CC(=O)O)N1Cc2ccc(NC(=O)c3ccc4c(c3)CNCC4)cc2C1=O (racemic) |
